Source: ChEMBL document CHEMBL1139875, “Discovery of 4-aminobutyric acid derivatives possessing anticonvulsant and antinociceptive activities: a hybrid pharmacophore approach” (2007)
Active and inactive are the calls of the source. The rule behind the calls is not given here.

What was measured:
Rattus norvegicus [1] = assay: Anti-cold allodynia effect in Sprague-Dawley rat SNL model assessed as duration of paw withdrawal 100 mg/kg, ip after 2.5 hrs; assay type: functional; conditions: route intraperitoneal
How it was run: (§1)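 Left L5 spinal nerve ligation under pentobarbital (65 mg/kg i.p.). Allodynic rats dosed i.p. 100 mg/kg, vehicle 30% v/v PEG 400 in water. Acetone (100-200 µL) misted onto midplantar affected paw after 10 min acclimatization; paw withdrawal duration, mean of three samples at least 3 min apart; n = 4 rats.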

Rattus norvegicus [2] = assay: Anti-cold allodynia effect in Sprague-Dawley rat SNL model assessed as duration of paw withdrawal 100 mg/kg, ip after 2 hrs; assay type: functional; conditions: route intraperitoneal; how it was run: as §1
Mus musculus [3] = assay: Analgesic activity in Swiss Albino mouse assessed as number of acetic acid-induced writhing per 30 min after 100 mg/kg, ip; assay type: functional; conditions: route intraperitoneal
How it was run: (§2)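 Mice in groups of six dosed i.p. at 100 mg/kg, controls receiving 30% v/v PEG 400 in water. Writhing induced by i.p. 0.1 mL of 3% v/v acetic acid 1 h after drug. Writhes (abdominal stretch with at least one hind limb extended) counted over 30 min; % inhibition calculated. Mean ± SEM, Student's t test.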

Rattus norvegicus [4] = assay: Effect on spontaneous pain in Sprague-Dawley rat CCI model assessed as duration of paw withdrawal at 100 mg/kg, ip after 1.5 hrs; assay type: functional; conditions: route intraperitoneal
How it was run: (§3)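 Unilateral CCI of sciatic nerve (Bennett and Xie) in Sprague-Dawley rats under i.p. pentobarbital sodium (65 mg/kg). Spontaneous pain is scored over 5 min after 10 min acclimatization, as cumulative time the ipsilateral paw is held off the floor. Paw lifts from locomotion or repositioning are excluded. Drug is given at 100 mg/kg i.p. with 30% v/v PEG 400 vehicle. Mean ± SEM, n = 4, compared with predrug by ANOVA/Bonferroni.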

Rattus norvegicus [5] = assay: Antihyperalgesic effects in Sprague-Dawley rat CCI model assessed as duration of paw withdrawal at 100 mg/kg, ip after 0.5 hr; assay type: functional; conditions: route intraperitoneal
Rattus norvegicus [6] = assay: Effect on spontaneous pain in Sprague-Dawley rat CCI model assessed as duration of paw withdrawal at 100 mg/kg, ip after 2 hrs; assay type: functional; conditions: route intraperitoneal; how it was run: as §3
Rattus norvegicus [7] = assay: Antihyperalgesic effects in Sprague-Dawley rat CCI model assessed as duration of paw withdrawal at 100 mg/kg, ip after 1.5 hrs; assay type: functional; conditions: route intraperitoneal
Rattus norvegicus [8] = assay: Effect on spontaneous pain in Sprague-Dawley rat CCI model assessed as duration of paw withdrawal at 100 mg/kg, ip after 0.5 hr; assay type: functional; conditions: route intraperitoneal
How it was run: (§4)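 CCI rats (n = 4) dosed 100 mg/kg i.p. (vehicle 30% v/v PEG 400 in water). After 10 min acclimatization in a cage 5 cm above ground, cumulative time the ipsilateral paw was held off the floor over 5 min recorded, excluding locomotion lifts. Mean ± SEM; ANOVA/Bonferroni versus predrug.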

Mus musculus [9] = assay: Neurotoxicity in Swiss Albino mouse at 300 mg/kg, ip after 4 hrs by rotarod test; assay type: functional, organism-based; set-up: dose 300 mg/kg
How it was run: (§5)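 Swiss mice (20-25 g) are trained on an accelerating rotorod (10 rpm, 3.2 cm rod), then injected i.p. at 30, 100 or 300 mg/kg, with three per group. Neurotoxicity means failure to keep equilibrium for at least 1 min in each of three trials, checked at 0.5 and 4 h. The value reported is the minimum dose affecting half or more of the mice.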

Rattus norvegicus [10] = assay: Effect on spontaneous pain in Sprague-Dawley rat SNL model assessed as duration of paw withdrawal at 100 mg/kg, ip after 0.5 hr; assay type: functional; conditions: route intraperitoneal
How it was run: (§6)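 Rats underwent left L5 spinal nerve ligation (Kim and Chung) under i.p. pentobarbital (65 mg/kg). Spontaneous pain is recorded for 5 min after 10 min acclimatization, as cumulative duration the ipsilateral paw is lifted, excluding locomotor lifts. Dosing is 100 mg/kg i.p. in 30% v/v PEG 400/water, with testing at 0.5–2.5 h. Four rats, mean ± SEM versus predrug, one-way ANOVA with Bonferroni.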

Rattus norvegicus [11] = assay: Anti-dynamic allodynia effect in Sprague-Dawley rat SNL model assessed as latency to paw withdrawal 100 mg/kg, ip after 2.5 hrs; assay type: functional; conditions: route intraperitoneal
How it was run: (§7)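 Left L5 spinal nerve ligation rats, tested preoperatively and 9 days postoperatively, then given 100 mg/kg i.p. (vehicle 30% v/v PEG 400 in water). After 10 min acclimatization, plantar surface of affected paw stroked mildly with a cotton-bud; paw lift response recorded. n = 4; retested 0.5-2.5 h post-dose.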

Rattus norvegicus [12] = assay: Anti-dynamic allodynia effect in Sprague-Dawley rat SNL model assessed as latency to paw withdrawal 100 mg/kg, ip after 0.5 hr; assay type: functional; conditions: route intraperitoneal; how it was run: as §7
Rattus norvegicus [13] = assay: Effect on spontaneous pain in Sprague-Dawley rat SNL model assessed as duration of paw withdrawal at 100 mg/kg, ip after 1 hr; assay type: functional; conditions: route intraperitoneal; how it was run: as §6
Rattus norvegicus [14] = assay: Anti-cold allodynia effect in Sprague-Dawley rat SNL model assessed as duration of paw withdrawal 100 mg/kg, ip after 1 hrs; assay type: functional; conditions: route intraperitoneal; how it was run: as §1
Rattus norvegicus [15] = assay: Effect on spontaneous pain in Sprague-Dawley rat SNL model assessed as duration of paw withdrawal at 100 mg/kg, ip after 1.5 hrs; assay type: functional; conditions: route intraperitoneal; how it was run: as §6
Rattus norvegicus [16] = assay: Antihyperalgesic effects in Sprague-Dawley rat CCI model assessed as duration of paw withdrawal at 100 mg/kg, ip after 1 hr; assay type: functional; conditions: route intraperitoneal
Rattus norvegicus [17] = assay: Anti-cold allodynia effect in Sprague-Dawley rat SNL model assessed as duration of paw withdrawal 100 mg/kg, ip after 0.5 hr; assay type: functional; conditions: route intraperitoneal; how it was run: as §1
Rattus norvegicus [18] = assay: Anti-dynamic allodynia effect in Sprague-Dawley rat SNL model assessed as latency to paw withdrawal 100 mg/kg, ip after 1 hr; assay type: functional; conditions: route intraperitoneal; how it was run: as §7
Rattus norvegicus [19] = assay: Effect on spontaneous pain in Sprague-Dawley rat SNL model assessed as duration of paw withdrawal at 100 mg/kg, ip after 2.5 hrs; assay type: functional; conditions: route intraperitoneal; how it was run: as §6
Mus musculus [20] = assay: Anticonvulsant activity in Swiss Albino mouse at 300 mg/kg, ip after 0.5 hr by scSTY test; assay type: functional, organism-based; set-up: dose 300 mg/kg
How it was run: (§8)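 Mice (Swiss, 20-25 g) given i.p. doses of 30, 100 and 300 mg/kg under ADD program protocols, three per group, examined at 0.5 and 4 h in MES, scPTZ, scSTY or scPIC seizure tests. Value is the minimum dose protecting half or more of the mice.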

Rattus norvegicus [21] = assay: Anti-dynamic allodynia effect in Sprague-Dawley rat SNL model assessed as latency to paw withdrawal 100 mg/kg, ip after 2 hrs; assay type: functional; conditions: route intraperitoneal; how it was run: as §7
Rattus norvegicus [22] = assay: Effect on spontaneous pain in Sprague-Dawley rat CCI model assessed as duration of paw withdrawal at 100 mg/kg, ip after 1 hr; assay type: functional; conditions: route intraperitoneal; how it was run: as §4
Rattus norvegicus [23] = assay: Anti-dynamic allodynia effect in Sprague-Dawley rat SNL model assessed as latency to paw withdrawal 100 mg/kg, ip after 1.5 hrs; assay type: functional; conditions: route intraperitoneal; how it was run: as §7
Mus musculus [24] = assay: Anticonvulsant activity in Swiss Albino mouse at 300 mg/kg, ip after 4 hrs by scSTY test; assay type: functional, organism-based; set-up: dose 300 mg/kg; how it was run: as §8
Rattus norvegicus [25] = assay: Effect on spontaneous pain in Sprague-Dawley rat SNL model assessed as duration of paw withdrawal at 100 mg/kg, ip after 2 hrs; assay type: functional; conditions: route intraperitoneal; how it was run: as §6
Mus musculus [26] = assay: Anticonvulsant activity in Swiss Albino mouse at 300 mg/kg, ip after 4 hrs by scPIC test; assay type: functional, organism-based; set-up: dose 300 mg/kg; how it was run: as §8
Rattus norvegicus [27] = assay: Antihyperalgesic effects in Sprague-Dawley rat CCI model assessed as duration of paw withdrawal at 100 mg/kg, ip after 2 hrs; assay type: functional; conditions: route intraperitoneal
Mus musculus [28] = assay: Neurotoxicity in Swiss Albino mouse at 300 mg/kg, ip after 0.5 hr by rotarod test; assay type: functional, organism-based; set-up: dose 300 mg/kg; how it was run: as §5
Rattus norvegicus [29] = assay: Anti-cold allodynia effect in Sprague-Dawley rat SNL model assessed as duration of paw withdrawal 100 mg/kg, ip after 1.5 hrs; assay type: functional; conditions: route intraperitoneal; how it was run: as §1
Rattus norvegicus [30] = assay: Antihyperalgesic effects in Sprague-Dawley rat CCI model assessed as duration of paw withdrawal at 100 mg/kg, ip after 2.5 hrs; assay type: functional; conditions: route intraperitoneal
Mus musculus [31] = assay: Anticonvulsant activity in Swiss Albino mouse at 300 mg/kg, ip after 0.5 hr by scPIC test; assay type: functional, organism-based; set-up: dose 300 mg/kg; how it was run: as §8
Mus musculus [32] = assay: Analgesic activity in Swiss Albino mouse assessed as inhibition of acetic acid-induced writhing responses at 100 mg/kg, ip; assay type: functional; conditions: route intraperitoneal; how it was run: as §2
Mus musculus [33] = assay: Anticonvulsant activity in Swiss Albino mouse at 300 mg/kg, ip after 4 hrs by MES test; assay type: functional, organism-based; set-up: dose 300 mg/kg; how it was run: as §8
Rattus norvegicus [34] = assay: Effect on spontaneous pain in Sprague-Dawley rat CCI model assessed as duration of paw withdrawal at 100 mg/kg, ip after 2.5 hrs; assay type: functional; conditions: route intraperitoneal; how it was run: as §3
Mus musculus [35] = assay: Anticonvulsant activity in Swiss Albino mouse at 300 mg/kg, ip after 0.5 hr by MES test; assay type: functional, organism-based; set-up: dose 300 mg/kg; how it was run: as §8
Mus musculus [36] = assay: Anticonvulsant activity in Swiss Albino mouse at 300 mg/kg, ip after 0.5 hr by scPTZ test; assay type: functional, organism-based; set-up: dose 300 mg/kg; how it was run: as §8

## C/C(=N\NC(=O)NCCCC(=O)O)c1ccc(C)cc1
Rattus norvegicus [1]
  Activity: 14.3 s
Rattus norvegicus [2]
  Activity: 10.7 s
Mus musculus [3]
  Activity: 32.5
Rattus norvegicus [4]
  Activity: 18.3 s
Rattus norvegicus [5]
  Activity: 27.3 s
Rattus norvegicus [6]
  Activity: 10.9 s
Rattus norvegicus [7]
  Activity: 9.6 s
Rattus norvegicus [8]
  Activity: 23.9 s
Mus musculus [9]
  Activity: inactive
Rattus norvegicus [10]
  Activity: 22.2 s
Rattus norvegicus [11]
  Activity: 12.02 s
Rattus norvegicus [12]
  Activity: 12.5 s
Rattus norvegicus [13]
  Activity: 11.1 s
Rattus norvegicus [14]
  Activity: 23.9 s
Rattus norvegicus [15]
  Activity: 6.4 s
Rattus norvegicus [16]
  Activity: 13.2 s
Rattus norvegicus [17]
  Activity: 27.2 s
Rattus norvegicus [18]
  Activity: 9.1 s
Rattus norvegicus [19]
  Activity: 3.1 s
Mus musculus [20]
  Activity: inactive
Rattus norvegicus [21]
  Activity: 12.4 s
Rattus norvegicus [22]
  Activity: 21.8 s
Rattus norvegicus [23]
  Activity: 10.9 s
Mus musculus [24]
  Activity: inactive
Rattus norvegicus [25]
  Activity: 2.9 s
Mus musculus [26]
  Activity: inactive
Rattus norvegicus [27]
  Activity: 5.3 s
Mus musculus [28]
  Activity: Active
Rattus norvegicus [29]
  Activity: 12.9 s
Rattus norvegicus [30]
  Activity: 4.2 s
Mus musculus [31]
  Activity: Active
Mus musculus [32]
  inhibition in vivo at 100 mg/kg: 82%
Mus musculus [33]
  Activity: inactive
Rattus norvegicus [34]
  Activity: 10.7 s
Mus musculus [35]
  Activity: inactive
Mus musculus [36]
  Activity: Active
